Results: ChEMBL document CHEMBL2203113, “Discovery of 2-(2-oxo-1-phenyl-5-pyridin-2-yl-1,2-dihydropyridin-3-yl)benzonitrile (perampanel): a novel, noncompetitive α-amino-3-hydroxy-5-methyl-4-isoxazolepropanoic acid (AMPA) receptor antagonist” (J Med Chem, 2012)

How the values were obtained:
[1] = Antagonist activity at AMPA receptor in E18 rat cerebral cortical neurons assessed as inhibition of AMPA-induced intracellular Ca2+ response by fura-2 AM dye based fluorimetry; assay type: functional, cell-based
[2] = test system: Mus musculus; experiment: Anticonvulsant activity in po dosed ddY mouse AMPA-induced seizure model; assay type: functional; conditions: read-out: MED
Summary of the method: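 Male 5-week-old ddY mice given compound orally as a 0.5% MC suspension 1 h before challenge. Clonic seizures induced by intracerebroventricular AMPA infusion at 2 nmol/5 μL/min; latency to clonic seizure recorded. MED taken as lowest dose giving statistically significant prolongation of latency.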

[3] = Half life in Sprague-Dawley rat at 1 mg/kg, iv; assay type: ADME, organism-based; design: dose 1 mg/kg, route intravenous; conditions: in vivo
Summary of the method: (§1)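 Fasted male Sprague-Dawley rats, single 1 mg/kg dose iv or po, n = 3 per route. Blood drawn at set time points; plasma deproteinized with methanol/60% perchloric solution (500:1 v/v) and assayed by HPLC with fluorescence. Parameters from mean plasma concentrations of three animals by model-independent analysis; F = AUC(0-inf) oral/iv ratio.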

[4] = test system: Rattus norvegicus; experiment: AUC in Sprague-Dawley rat at 1 mg/kg, po; assay type: ADME, organism-based, Plasma; design: dose 1 mg/kg, route oral; conditions: in vivo; summary of the method: as §1
[5] = test system: Mus musculus; experiment: Anticonvulsant activity in ddY mouse MES-induced seizure model 0.75 to 2.12 mg/kg, po after 1hr; assay type: functional; conditions: dose mg/kg 0.75-2.12
[6] = Tmax in Sprague-Dawley rat at 1 mg/kg, po; assay type: ADME, organism-based; design: dose 1 mg/kg, route oral; conditions: in vivo; summary of the method: as §1
[7] = Ratio of drug level in brain to plasma in ddY mouse at 3 mg/kg, po after 60 mins; assay type: ADME, organism-based; design: dose 3 mg/kg, route oral; conditions: brain and plasma, read-out: BPR
Summary of the method: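 Male ddY mice dosed orally at 3 mg/kg; brain and plasma taken at 60 min. Brain homogenized in two volumes of water, then processed like plasma (methanol/perchloric deproteinization, HPLC with fluorescence). Ratio is the mean of two or three animals.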

[8] = Ratio of drug level in brain to plasma in Sprague-Dawley rat at 10 mg/kg, po after 30 mins; assay type: ADME, organism-based; design: dose 10 mg/kg, route oral; conditions: brain and plasma, read-out: BPR
Summary of the method: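 Male Sprague–Dawley rats were dosed orally. Brain was homogenized in two volumes of water. Brain homogenate and plasma were deproteinized with methanol/60% perchloric solution (500:1 v/v) and quantified by HPLC with fluorescence detection. The ratio is brain over plasma concentration, each value the mean of two or three animals.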

[9] = Volume of distribution at steady state in Sprague-Dawley rat at 1 mg/kg, iv; assay type: ADME, organism-based; design: dose 1 mg/kg, route intravenous; conditions: in vivo, read-out: Vdss; summary of the method: as §1
[10] = test system: Nucleic Acid; experiment: Ratio of drug level in CSF to fraction unbound in plasma in ddY mouse at 0.5 mg/kg, ip after 20 mins; assay type: ADME, organism-based, Rattus norvegicus; design: dose 0.5 mg/kg, route intraperitoneal; conditions: in vivo
Summary of the method: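 Male ddY mice were dosed ip. CSF was taken by cisternal puncture and processed like plasma: deproteinized with methanol/60% perchloric solution (500:1 v/v), then analysed by HPLC with fluorescence detection. The ratio is CSF concentration over unbound plasma concentration. Each value is the mean of two or three animals.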

[11] = test system: Mus musculus; experiment: Anticonvulsant activity in DBA/2J mouse audinogenic seizure model at 0.3 to 3 mg/kg, po after 1 hr; assay type: functional; conditions: dose mg/kg 0.3-3
[12] = Plasma clearance in Sprague-Dawley rat at 1 mg/kg, iv; assay type: ADME, organism-based; design: dose 1 mg/kg, route intravenous; summary of the method: as §1
[13] = test system: Rattus norvegicus; experiment: AUC in Sprague-Dawley rat at 1 mg/kg, iv; assay type: ADME, organism-based, Plasma; design: dose 1 mg/kg, route intravenous; conditions: in vivo; summary of the method: as §1
[14] = Cmax in Sprague-Dawley rat at 1 mg/kg, po; assay type: ADME, organism-based; design: dose 1 mg/kg, route oral; conditions: in vivo; summary of the method: as §1
[15] = Oral bioavailability in Sprague-Dawley rat at 1 mg/kg; assay type: ADME, organism-based; conditions: in vivo; summary of the method: as §1
[16] = test system: Mus musculus; experiment: Anticonvulsant activity in ICR mouse pentylenetetrazole-induced seizure model at 0.75 to 3 mg/kg, po after 30 mins; assay type: functional; conditions: 0.5 h, dose mg/kg 0.75-3
[17] = Half life in healthy human; assay type: ADME, organism-based; conditions: in vivo

| SMILES | IC50 [1] [nM] | also measured |
| --- | --- | --- |
| O=c1c(-c2ccsc2)cc(-c2ccccn2)cn1-c1cccnc1 | 780 |  |
| O=c1c(-c2ccccc2Cl)cc(-c2ccccn2)cn1-c1cccnc1 | 400 | minimal effective dose [2]: 25 mg/kg |
| N#Cc1sccc1-c1cc(-c2ccccn2)cn(-c2cccnc2)c1=O | 180 | minimal effective dose [2]: 25 mg/kg |
| O=c1c(-c2ccccc2C(F)(F)F)cc(-c2ccccn2)cn1-c1cccnc1 | 2100 |  |
| O=c1c(-c2cccnc2F)cc(-c2ccccn2)cn1-c1cccnc1 | 1450 | minimal effective dose [2]: 10 mg/kg |
| N#Cc1ccccc1-c1cc(-c2cccnc2)cn(-c2ccccc2)c1=O | 4020 |  |
| N#Cc1ccccc1-c1cc(-c2ccncc2)cn(-c2ccccc2)c1=O | 5530 |  |
| N#Cc1ccccc1-c1cc(-c2ccccc2)cn(-c2ccccc2)c1=O | 330 | minimal effective dose [2]: 25 mg/kg |
| N#Cc1ccccc1-c1cc(-c2ccccc2F)cn(-c2ccccc2)c1=O | 200 |  |
| N#Cc1ccccc1-c1cc(-c2cccs2)cn(-c2ccccc2)c1=O | 100 |  |
| N#Cc1ccccc1-c1cc(-c2ccccc2C#N)c(=O)n(-c2ccccc2)c1 | 8430 |  |
| COc1ccccc1-c1cc(-c2ccccc2C#N)c(=O)n(-c2ccccc2)c1 | 740 |  |
| N#Cc1ccccc1-c1cc(-c2ccsc2)cn(-c2ccccc2)c1=O | 140 |  |
| COc1cccc(-n2cc(-c3ccccn3)cc(-c3ccccc3C#N)c2=O)c1 | 250 |  |
| COc1ccccc1-n1cc(-c2ccccn2)cc(-c2ccccc2C#N)c1=O | 150 |  |
| COc1ccc(-n2cc(-c3ccccn3)cc(-c3ccccc3C#N)c2=O)cc1 | 440 |  |
| N#Cc1ccccc1-c1cc(-c2ccccn2)cn(-c2ccc(F)nc2)c1=O | 500 |  |
| N#Cc1ccccc1-c1cc(-c2ccccn2)cn(-c2ccccc2C#N)c1=O | > 15000 |  |
| N#Cc1ccc(-n2cc(-c3ccccn3)cc(-c3ccccc3C#N)c2=O)cc1 | 520 |  |
| COc1ccc(-n2cc(-c3ccccn3)cc(-c3ccccc3C#N)c2=O)cn1 | 620 |  |
| O=C1COC(c2ccccc2)=NN1c1ccccc1 | 9170 |  |
| O=C1COC(c2ccccc2)=NN1Cc1ccccc1 | 33700 |  |

| SMILES | IC50 [1] [nM] | also measured |
| --- | --- | --- |
| O=C1COC(c2ccccc2)=NN1C1CCCCC1 | > 150000 |  |
| O=C1COC(C2CCCCC2)=NN1c1ccccc1 | > 150000 |  |
| CCCC1=NN(c2ccccc2)C(=O)CO1 | > 150000 |  |
| O=C1COC(Cc2ccccc2)=NN1c1ccccc1 | > 150000 |  |
| O=C1CCC(c2ccccc2)=NN1c1ccccc1 | 28100 |  |
| O=c1ccc(-c2ccccc2)cn1-c1ccccc1 | 69500 |  |
| O=c1[nH]cc(-c2ccccc2)cc1-c1ccccc1 | 57700 |  |
| O=c1c(-c2ccccc2)cc(-c2ccccc2)cn1-c1ccccc1 | 1080 |  |
| O=c1c(-c2ccccc2)cc(-c2ccccn2)cn1-c1ccccc1 | 320 |  |
| O=c1c(-c2ccccc2)cc(-c2ccccn2)cn1-c1cccnc1 | 440 |  |
| N#Cc1cccc(-c2cc(-c3ccccn3)cn(-c3ccccc3)c2=O)c1 | 7260 |  |
| N#Cc1ccc(-c2cc(-c3ccccn3)cn(-c3ccccc3)c2=O)cc1 | 28700 |  |
| O=c1c(-c2ccccc2F)cc(-c2ccccn2)cn1-c1ccccc1 | 200 |  |
| O=c1c(-c2ccccc2Cl)cc(-c2ccccn2)cn1-c1ccccc1 | 100 |  |
| Cc1ccccc1-c1cc(-c2ccccn2)cn(-c2ccccc2)c1=O | 400 |  |
| COc1ccccc1-c1cc(-c2ccccn2)cn(-c2ccccc2)c1=O | 1420 |  |
| O=c1c(-c2cccnc2F)cc(-c2ccccn2)cn1-c1ccccc1 | 370 | minimal effective dose [2]: 5 mg/kg |
| O=c1c(-c2cccnc2Cl)cc(-c2ccccn2)cn1-c1ccccc1 | 680 |  |
| N#Cc1ncccc1-c1cc(-c2ccccn2)cn(-c2ccccc2)c1=O | 200 | minimal effective dose [2]: 5 mg/kg |
| N#Cc1ccccc1-c1cc(-c2ccccn2)cn(-c2cccnc2)c1=O | 210 | minimal effective dose [2]: 10 mg/kg |
| N#Cc1ccccc1-c1cc(-c2ccccn2)cn(-c2ccccc2)c1=O [PERAMPANEL] | 60 | half-life [3]: 2.37 h; AUC [4]: 0.36 µg/mL/h; ED50 [5]: 1.6 mg/kg; Tmax [6]: 0.5 h; Kp at 1 h [7]: 1.06; Kp at 0.5 h [8]: 1.14; Vd [9]: 4.56 L/kg; Ratio [10]: 1.14; ED50 [11]: 0.47 mg/kg; clearance [12]: 30.3 mL/min/kg; minimal effective dose [2]: 2 mg/kg; AUC [13]: 0.56 µg/mL/h; Cmax [14]: 170 ng/mL; bioavailability [15]: 64.3%; ED50 [16]: 0.94 mg/kg; half-life [17]: 70 h |
